According to ChEMBL document CHEMBL4732048, “Amphiphilic desmuramyl peptides for the rational design of new vaccine adjuvants: Synthesis, in vitro modulation of inflammatory response and molecular docking studies” (2021):
Calls of active or inactive are those of the source. No cut-off for these calls is given here.

Legend:
THP-1 [1] = assay: Immunostimulatory activity in human THP-1 cells assessed as increase in LPS-induced ICAM-1 expression at 20 uM preincubated for 1 hr followed by LPS stimulation for 20 hrs by flow cytometry analysis; assay type: functional, cell-based; conditions: time 21.0 hrs
Procedure, shortened: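 Undifferentiated THP-1 monocytes (0.5×10^6/well, pre-cultured 24 h) pretreated 1 h with peptide (range 0.1–32 µM), then LPS 0.1 µg/mL added for 20 h. Cells pelleted, PBS-washed, resuspended in PBS with 0.1% BSA; ICAM-1 measured by flow cytometry.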

THP-1 [2] = assay: Immunostimulatory activity in human THP-1 cells assessed as increase in ICAM-1 expression level at 20 uM incubated for 21 hrs by flow cytometry analysis; assay type: functional, cell-based
Procedure, shortened: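 THP-1 monocytes in RPMI-1640 with 10% heat-inactivated FBS and 1% antibiotic/antimycotic, 5% CO2, 37 °C. 0.5×10^6 cells/well pre-cultured 24 h, then exposed to 20 µM peptide for 21 h. Cells centrifuged, PBS-washed, resuspended in PBS/0.1% BSA, stained with PE anti-CD54 antibody; flow cytometry read-out of ICAM-1.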

THP-1 [3] = assay: Immunostimulatory activity in human THP-1 macrophage assessed as increase in TNF-alpha production at 30 uM incubated for 24 hrs by ELISA; assay type: functional, cell-based
Procedure, shortened: (§1)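 THP-1 monocytes (0.5×10^6) differentiated 48 h with PMA 20 ng/mL, PBS-washed, held 3 h in serum-free medium, then stimulated 24 h with peptide at 1, 15 or 30 µM. TNF-α in culture supernatants (stored −80 °C) measured by ELISA at 450 nm with 540 nm correction against a 2nd-order polynomial standard curve; mean of two experiments ± SEM; one-way ANOVA.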

THP-1 [4] = assay: Immunostimulatory activity in human THP-1 macrophage assessed as increase in TNF-alpha production at 15 uM incubated for 24 hrs by ELISA; assay type: functional; procedure, shortened: as §1
THP-1 [5] = assay: Immunostimulatory activity in human THP-1 macrophage assessed as increase in LPS-induced ICAM-1 expression by measuring mean fluorescence intensity at 20 uM preincubated for 1 hr followed by LPS stimulation for 20 hrs by flow cytometry analysis (reference value: 602.95); assay type: functional; conditions: time 21 hrs

SMILES	Activity (THP-1 [1])	Activity (THP-1 [2])	Activity (THP-1 [3])	Activity (THP-1 [4]) [pg/mL]	Flu intensity (THP-1 [5])
CCCCCCNC(=O)CC[C@@H](NC(=O)[C@H](C)NC(=O)COc1cccc(N(CCCO)CCCO)c1)C(N)=O	Active	inactive	inactive	3306	
CCCCCCNC(=O)CC[C@@H](NC(=O)[C@H](C)NC(=O)COc1cccc(N(CCO)C(=O)CCC)c1)C(N)=O	Active	inactive	inactive	2806	
CCCCCCNC(=O)CC[C@@H](NC(=O)[C@H](C)NC(=O)COc1cccc(N(CCCO)C(C)=O)c1)C(N)=O	Active	inactive	inactive	2902	
CCCCCCNC(=O)CC[C@@H](NC(=O)[C@H](C)NC(=O)COc1cccc(N(CCO)C(C)=O)c1)C(N)=O	Active	inactive	inactive	3342	
CCCCCCNC(=O)CC[C@@H](NC(=O)[C@H](C)NC(=O)COc1cccc(NCCO)c1)C(N)=O	Active	inactive	inactive	3226	
CCCCOC(=O)[C@@H](CCC(N)=O)NC(=O)[C@H](C)NC(=O)[C@@H](C)O[C@H]1[C@H](O)[C@@H](CO)O[C@H](O)[C@@H]1NC(C)=O		inactive		2694	1436.05
CCCCCCNC(=O)CC[C@@H](NC(=O)[C@H](C)NC(=O)COc1cccc(NCCCO)c1)C(N)=O	Active	inactive	inactive	3622	
CCCCCCNC(=O)CC[C@@H](NC(=O)[C@H](C)NC(=O)COc1cccc(N(CCO)CCO)c1)C(N)=O	Active	inactive	inactive	3111	
CCCCCCNC(=O)CC[C@@H](NC(=O)[C@H](C)NC(=O)COc1cccc(N(CCCO)C(=O)CCC)c1)C(N)=O	Active	inactive	inactive	3105	905.38
